Experimental data published in ChEMBL document CHEMBL1123330, “Synthesis and antitumor activities of unsymmetrically substituted 1,4-bis[(aminoalkyl)amino]anthracene-9,10-diones and related systems” (1986).
≈ marks a conversion by molar mass, not a printed value.

Tested on: L1210
Assay: In vitro inhibition of L1210 cell growth.
Type: functional
Conditions: Mus musculus, read-out: ID50 (the source's name)
In short: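 Murine L1210 leukemia cells grown in suspension in McCoy's 5A with 10% horse serum, glutamine, penicillin, streptomycin; 37 °C, 10% CO2. Compound in Me2SO added to 10^5 cells/tube to final 0.01, 0.1 and 10 μg/mL; 7 h continuous exposure.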

| SMILES | IC50 |
| --- | --- |
| COc1ccc(NCCCNC(C)=O)c2c1C(=O)c1ccccc1C2=O | > 10 µg/mL |
| CN(C)CCNc1ccc(NCCCCNC(=O)OCc2ccccc2)c2c1C(=O)c1ccccc1C2=O | 0.88 µg/mL (≈ 1.71 µM) |
| CC(=O)NCCCCNc1ccc(NCCN(C)C)c2c1C(=O)c1ccccc1C2=O | 0.03 µg/mL (≈ 0.071 µM) |
| CC(=O)NCCCNc1ccc(NCCN(C)C)c2c1C(=O)c1ccccc1C2=O | 0.4 µg/mL (≈ 0.979 µM) |
| COc1ccc(NCCCCNC(=O)OCc2ccccc2)c2c1C(=O)c1ccccc1C2=O | > 10 µg/mL |
| CN(C)CCNc1ccc(NCCCCN)c2c1C(=O)c1ccccc1C2=O | 0.0045 µg/mL (≈ 0.0118 µM) |
| COc1ccc(NCCCCCNC(C)=O)c2c1C(=O)c1ccccc1C2=O | 9 µg/mL (≈ 23.7 µM) |
| CN(C)CCCNc1ccc(NCCCCN)c2c1C(=O)c1ccccc1C2=O | 0.18 µg/mL (≈ 0.456 µM) |
| COc1ccc(NCCCCN)c2c1C(=O)c1ccccc1C2=O | 1.8 µg/mL (≈ 5.55 µM) |
| COc1ccc(NCCCCNC(C)=O)c2c1C(=O)c1ccccc1C2=O | > 10 µg/mL |
| CC(=O)NCCCCCNc1ccc(NCCN(C)C)c2c1C(=O)c1ccccc1C2=O | 2.3 µg/mL (≈ 5.27 µM) |
| CN(C)CCNc1ccc(NCCCN)c2c1C(=O)c1ccccc1C2=O | 0.05 µg/mL (≈ 0.136 µM) |
| COc1ccc(NCCCN)c2c1C(=O)c1ccccc1C2=O | 2.8 µg/mL (≈ 9.02 µM) |
| CN(C)CCCNc1ccc(NCCCCNC(=O)OCc2ccccc2)c2c1C(=O)c1ccccc1C2=O | 0.29 µg/mL (≈ 0.549 µM) |
| CC(=O)NCCNc1ccc(NCCN(C)C)c2c1C(=O)c1ccccc1C2=O | 2.05 µg/mL (≈ 5.2 µM) |
| COc1ccc(NCCN)c2c1C(=O)c1ccccc1C2=O | 2.5 µg/mL (≈ 8.44 µM) |
| COc1ccc(NCCNC(C)=O)c2c1C(=O)c1ccccc1C2=O | > 10 µg/mL |
